Activity calls are given as the source filed them. The calls are words filed in the database; no cut-off is given here.
Columns and labels:
Plasmepsin I = Plasmepsin I (Plasmodium falciparum, UniProt P39898); assay: Inhibition of Plasmodium falciparum plasmepsin 1 using DABCYL-Glu-Arg-Nle-Phe-Leu-Ser-Phe-Pro-EDANS as substrate preincubated for 30 mins followed by substrate addition and measured every min for 8 to 15 mins by FRET assay
Plasmepsin 4 = Plasmepsin 4 (Plasmodium falciparum, UniProt Q17SB2); assay: Inhibition of Plasmodium falciparum plasmepsin 4 using DABCYL-Glu-Arg-Nle-Phe-Leu-Ser-Phe-Pro-EDANS as substrate preincubated for 30 mins followed by substrate addition and measured every min for 8 to 15 mins by FRET assay
Sequence of Plasmepsin 4 (Q17SB2 whole entry): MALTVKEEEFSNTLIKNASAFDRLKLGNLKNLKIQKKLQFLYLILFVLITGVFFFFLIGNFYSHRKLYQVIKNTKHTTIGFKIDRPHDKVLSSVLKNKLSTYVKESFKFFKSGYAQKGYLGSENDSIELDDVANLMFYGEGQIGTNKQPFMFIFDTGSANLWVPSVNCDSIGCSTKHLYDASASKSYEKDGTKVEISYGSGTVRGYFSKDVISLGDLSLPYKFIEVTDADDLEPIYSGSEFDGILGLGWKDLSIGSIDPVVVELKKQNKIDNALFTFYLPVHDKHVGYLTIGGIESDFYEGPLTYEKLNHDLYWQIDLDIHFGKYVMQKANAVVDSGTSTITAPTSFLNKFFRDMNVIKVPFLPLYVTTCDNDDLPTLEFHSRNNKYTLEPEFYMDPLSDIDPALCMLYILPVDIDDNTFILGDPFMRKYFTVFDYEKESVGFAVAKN

Cathepsin D = Cathepsin D (Homo sapiens, UniProt P07339); assay: Inhibition of human cathepsin D using DABCYL-Glu-Arg-Nle-Phe-Leu-Ser-Phe-Pro-EDANS as substrate preincubated for 30 mins followed by substrate addition and measured every min for 8 to 15 mins by FRET assay
Sequence of Cathepsin D (P07339 65-162 limits assumed): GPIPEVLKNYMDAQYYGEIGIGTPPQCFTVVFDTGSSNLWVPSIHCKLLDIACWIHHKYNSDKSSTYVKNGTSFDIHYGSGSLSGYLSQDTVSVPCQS
Sequence of Cathepsin D (P07339 169-412 limits assumed): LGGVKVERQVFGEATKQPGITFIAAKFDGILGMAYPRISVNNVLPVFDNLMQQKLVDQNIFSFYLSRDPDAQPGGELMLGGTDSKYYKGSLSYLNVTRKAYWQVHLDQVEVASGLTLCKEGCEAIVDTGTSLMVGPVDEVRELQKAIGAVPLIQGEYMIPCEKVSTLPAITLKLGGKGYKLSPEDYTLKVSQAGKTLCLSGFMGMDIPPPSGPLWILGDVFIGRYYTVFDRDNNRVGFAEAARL

Plasmepsin II = Plasmepsin II (Plasmodium falciparum, UniProt P46925); assay: Inhibition of Plasmodium falciparum plasmepsin 2 using DABCYL-Glu-Arg-Nle-Phe-Leu-Ser-Phe-Pro-EDANS as substrate preincubated for 30 mins followed by substrate addition and measured every min for 8 to 15 mins by FRET assay
Sequence of Plasmepsin II (P46925 whole entry): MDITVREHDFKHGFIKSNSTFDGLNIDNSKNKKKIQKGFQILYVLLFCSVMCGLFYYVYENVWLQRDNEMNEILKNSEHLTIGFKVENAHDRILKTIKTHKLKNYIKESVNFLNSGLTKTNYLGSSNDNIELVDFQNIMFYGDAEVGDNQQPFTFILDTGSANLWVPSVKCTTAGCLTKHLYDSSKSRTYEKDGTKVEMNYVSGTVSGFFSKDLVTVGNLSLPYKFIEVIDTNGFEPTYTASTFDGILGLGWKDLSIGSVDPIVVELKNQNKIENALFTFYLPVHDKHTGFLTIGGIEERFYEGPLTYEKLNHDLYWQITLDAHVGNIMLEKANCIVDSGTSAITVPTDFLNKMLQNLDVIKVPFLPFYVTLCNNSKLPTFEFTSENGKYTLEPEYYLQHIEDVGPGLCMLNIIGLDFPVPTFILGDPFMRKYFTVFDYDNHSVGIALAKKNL

Plasmodium falciparum = assay: Antimalarial activity against blood stage form of Plasmodium falciparum 3D7 infected in erythrocytes after 96 hrs by SYBR Green I dye-based spectrophotometric analysis; format: functional, organism-based; conditions: 3D7, 96 h
Procedure, shortened: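 P. falciparum blood-stage growth was read by SYBR Green fluorescence after a 96 h incubation (2 erythrocytic cycles). EC50 values came from triplicate samples in 2 separate biological assays, with a reference inhibitor as positive control.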

[1] = molecular target: Plasmepsin X (Plasmodium falciparum (isolate 3D7)) (UniProt Q8IAS0); assay: Inhibition of Plasmodium falciparum plasmepsin 10-mediated SUB1 maturation and egress assessed as enrichment of SUB1 p54 form level at 10 nM after 8 hrs by Western blot analysis
Sequence of Plasmepsin X (Plasmodium falciparum (isolate 3D7)) (Q8IAS0 whole entry): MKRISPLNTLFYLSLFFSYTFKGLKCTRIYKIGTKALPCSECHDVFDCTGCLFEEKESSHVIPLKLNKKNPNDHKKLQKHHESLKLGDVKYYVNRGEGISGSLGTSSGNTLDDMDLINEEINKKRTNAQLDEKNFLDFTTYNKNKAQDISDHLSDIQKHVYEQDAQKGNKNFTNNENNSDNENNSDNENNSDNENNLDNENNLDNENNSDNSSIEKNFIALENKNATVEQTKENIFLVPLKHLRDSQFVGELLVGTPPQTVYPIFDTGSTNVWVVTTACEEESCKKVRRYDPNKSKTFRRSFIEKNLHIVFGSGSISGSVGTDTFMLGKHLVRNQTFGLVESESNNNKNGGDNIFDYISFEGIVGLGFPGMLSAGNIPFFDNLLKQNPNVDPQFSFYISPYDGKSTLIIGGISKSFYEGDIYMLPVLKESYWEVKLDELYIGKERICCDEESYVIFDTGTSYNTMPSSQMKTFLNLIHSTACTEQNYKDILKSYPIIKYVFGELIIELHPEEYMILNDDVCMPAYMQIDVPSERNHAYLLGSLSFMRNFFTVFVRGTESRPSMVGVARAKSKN
Procedure, shortened: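 Synchronous cultures of immature intracellular parasites were exposed for ~8 h to compound at 10 nM. Controls were vehicle (DMSO, 1% v/v) and a cGMP-dependent protein kinase inhibitor at 2 μM. Parasite extracts were analysed by Western blot with anti-SUB1 antibody, scoring the p54 and p47 forms.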

[2] = molecular target: Plasmepsin X (Plasmodium falciparum (isolate 3D7)) (UniProt Q8IAS0); assay: Inhibition of Plasmodium falciparum plasmepsin 10-mediated SUB1 maturation and egress assessed as reduction in SERA5 P50 level at 10 nM by Western blot analysis

Sequence of Plasmepsin I (P39898 whole entry): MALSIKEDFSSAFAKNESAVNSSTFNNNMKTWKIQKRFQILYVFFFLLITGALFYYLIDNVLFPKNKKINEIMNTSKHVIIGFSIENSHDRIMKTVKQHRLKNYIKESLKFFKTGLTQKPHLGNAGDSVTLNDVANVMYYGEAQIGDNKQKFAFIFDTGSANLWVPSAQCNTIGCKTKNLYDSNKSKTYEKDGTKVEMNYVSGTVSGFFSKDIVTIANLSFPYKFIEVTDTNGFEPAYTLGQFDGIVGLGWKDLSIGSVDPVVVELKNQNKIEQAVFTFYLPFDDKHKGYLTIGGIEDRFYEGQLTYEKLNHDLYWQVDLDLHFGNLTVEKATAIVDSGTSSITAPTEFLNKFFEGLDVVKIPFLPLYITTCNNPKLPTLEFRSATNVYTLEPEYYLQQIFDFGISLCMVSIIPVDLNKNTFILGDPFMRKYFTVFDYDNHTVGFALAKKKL

Compound: COc1cccc(C(C)(C)NC[C@@H](O)[C@H](Cc2ccccc2)NC(=O)c2cccc(C(=O)NCC(C)(C)C)c2)c1
- IC50 (Plasmepsin I): 5600 nM
- IC50 (Plasmepsin 4): 76 nM
- IC50 (Cathepsin D): 3800 nM
- IC50 (Plasmepsin II): 7100 nM
- EC50 (Plasmodium falciparum): 2 nM

Compound: CCCN(CCC)C(=O)c1cc(F)cc(C(=O)N[C@@H](Cc2ccccc2)[C@H](O)CNC(C)(C)c2cccc(OC)c2)c1
- IC50 (Plasmepsin I): 1100 nM
- IC50 (Plasmepsin 4): 50 nM
- IC50 (Cathepsin D): 1000 nM
- IC50 (Plasmepsin II): 1100 nM
- inhibition [1]: Active
- EC50 (Plasmodium falciparum): 1.5 nM
- inhibition [2]: Active

Compound: COc1cccc(C(C)(C)NC[C@@H](O)[C@H](Cc2ccccc2)NC(=O)c2cc(C(=O)NCCN(C)C)cc(N3CCCCC3)c2)c1
- IC50 (Plasmepsin 4): 360 nM
- IC50 (Cathepsin D): 4800 nM

Compound: CCCN(CCC)C(=O)c1cc(Cl)cc(C(=O)N[C@@H](Cc2ccccc2)[C@H](O)CNC(C)(C)c2cccc(OC)c2)c1
- IC50 (Plasmepsin 4): 8 nM
- IC50 (Cathepsin D): 96 nM

Compound: COc1cccc(C(C)(C)NC[C@@H](O)[C@H](Cc2ccccc2)NC(=O)c2cc(C(=O)N(CCC(F)(F)F)CCC(F)(F)F)cc(N3CCCCC3)c2)c1
- IC50 (Plasmepsin 4): 210 nM
- IC50 (Cathepsin D): 120 nM

Compound: COc1cccc(C(C)(C)NC[C@@H](O)[C@H](Cc2ccccc2)NC(=O)c2cccc(C(=O)NCCC(F)(F)F)c2)c1
- IC50 (Plasmepsin I): 10300 nM
- IC50 (Plasmepsin 4): 150 nM
- IC50 (Cathepsin D): 4900 nM
- IC50 (Plasmepsin II): 10400 nM
- EC50 (Plasmodium falciparum): 6 nM

Compound: COc1cccc(C(C)(C)NC[C@@H](O)[C@H](Cc2ccccc2)NC(=O)c2cc(C(=O)NCC3CCCCC3)cc(N3CCCCC3)c2)c1
- IC50 (Plasmepsin 4): 90 nM
- IC50 (Cathepsin D): 150 nM

Compound: COc1cccc(C(C)(C)NC[C@@H](O)[C@H](Cc2ccccc2)NC(=O)c2cc(C(=O)N(CCO)CCO)cc(N3CCCCC3)c2)c1
- IC50 (Plasmepsin 4): 68 nM
- IC50 (Cathepsin D): 270 nM

Compound: COCCNC(=O)c1cc(C(=O)N[C@@H](Cc2ccccc2)[C@H](O)CNC(C)(C)c2cccc(OC)c2)cc(N2CCCCC2)c1
- IC50 (Plasmepsin 4): 50 nM
- IC50 (Cathepsin D): 750 nM

Compound: COc1cccc(C(C)(C)NC[C@@H](O)[C@H](Cc2ccccc2)NC(=O)c2cc(C(=O)NCCC(F)(F)F)cc(N3CCCCC3)c2)c1
- IC50 (Plasmepsin I): 2500 nM
- IC50 (Plasmepsin 4): 24 nM
- IC50 (Cathepsin D): 580 nM
- IC50 (Plasmepsin II): 2200 nM
- EC50 (Plasmodium falciparum): 2 nM

Compound: CCCN(CCC)C(=O)c1cc(C(=O)N[C@@H](Cc2ccccc2)[C@H](O)CNC(C)(C)c2cccc(OC)c2)cc(C(=O)N(CCC)CCC)c1
- IC50 (Plasmepsin I): 780 nM
- IC50 (Plasmepsin 4): 18 nM
- IC50 (Cathepsin D): 700 nM
- IC50 (Plasmepsin II): 270 nM
- EC50 (Plasmodium falciparum): 6 nM

Compound: COc1cccc(C(C)(C)NC[C@@H](O)[C@H](Cc2ccccc2)NC(=O)c2cc(C(=O)NCCOC(C)(C)C)cc(N3CCCCC3)c2)c1
- IC50 (Plasmepsin 4): 31 nM
- IC50 (Cathepsin D): 150 nM

Compound: CCN(CC)C(=O)c1cc(C(=O)N[C@@H](Cc2ccccc2)[C@H](O)CNC(C)(C)c2cccc(OC)c2)cc(N2CCCCC2)c1
- IC50 (Plasmepsin I): 800 nM
- IC50 (Plasmepsin 4): 14 nM
- IC50 (Cathepsin D): 250 nM
- IC50 (Plasmepsin II): 160 nM
- inhibition [1]: Active
- EC50 (Plasmodium falciparum): 1.5 nM

Compound: COc1cccc(C(C)(C)NC[C@@H](O)[C@H](Cc2ccccc2)NC(=O)c2cc(C(=O)NCC3CC3)cc(N3CCCCC3)c2)c1
- IC50 (Plasmepsin I): 1800 nM
- IC50 (Plasmepsin 4): 30 nM
- IC50 (Cathepsin D): 760 nM
- IC50 (Plasmepsin II): 500 nM
- EC50 (Plasmodium falciparum): 1.8 nM

Compound: COc1cccc(C(C)(C)NC[C@@H](O)[C@H](Cc2ccccc2)NC(=O)c2cc(C(=O)NCCCO)cc(N3CCCCC3)c2)c1
- IC50 (Plasmepsin 4): 93 nM
- IC50 (Cathepsin D): 2250 nM

Compound: COc1cccc(C(C)(C)NC[C@@H](O)[C@H](Cc2ccccc2)NC(=O)c2cc(C(=O)NC(C)(C)CO)cc(N3CCCCC3)c2)c1
- IC50 (Plasmepsin 4): 120 nM
- IC50 (Cathepsin D): 1460 nM

Compound: COc1cccc(C(C)(C)NC[C@@H](O)[C@H](Cc2ccccc2)NC(=O)c2cc(C(=O)NCc3ccccc3)cc(N3CCCCC3)c2)c1
- IC50 (Plasmepsin 4): 38 nM
- IC50 (Cathepsin D): 220 nM

Compound: COc1cccc(C(C)(C)NC[C@@H](O)[C@H](Cc2ccccc2)NC(=O)c2cc(C(=O)N(CC(C)C)CC(C)C)cc(N3CCCCC3)c2)c1
- IC50 (Plasmepsin 4): 500 nM
- IC50 (Cathepsin D): 1300 nM

Compound: COCCN(CCOC)C(=O)c1cc(C(=O)N[C@@H](Cc2ccccc2)[C@H](O)CNC(C)(C)c2cccc(OC)c2)cc(N2CCCCC2)c1
- IC50 (Plasmepsin 4): 37 nM
- IC50 (Cathepsin D): 100 nM

Compound: CCCN(CCC)C(=O)c1cc(C#N)cc(C(=O)N[C@@H](Cc2ccccc2)[C@H](O)CNC(C)(C)c2cccc(OC)c2)c1
- IC50 (Plasmepsin 4): 59 nM
- IC50 (Cathepsin D): 560 nM

Compound: CCCN(CCC)C(=O)c1cc(C(=O)N[C@@H](Cc2ccccc2)[C@H](O)CNC(C)(C)c2cccc(OC)c2)cc(C(F)(F)F)c1
- IC50 (Plasmepsin 4): 15 nM
- IC50 (Cathepsin D): 67 nM

Compound: COc1cccc(C(C)(C)NC[C@@H](O)[C@H](Cc2ccccc2)NC(=O)c2cc(C(=O)N(C)C)cc(N3CCCCC3)c2)c1
- IC50 (Plasmepsin 4): 87 nM
- IC50 (Cathepsin D): 500 nM

Compound: COc1cccc(C(C)(C)NC[C@@H](O)[C@H](Cc2ccccc2)NC(=O)c2cc(C(=O)NCC(C)(C)C)cc(N3CCCCC3)c2)c1
- IC50 (Plasmepsin I): 2000 nM
- IC50 (Plasmepsin 4): 27 nM
- IC50 (Cathepsin D): 400 nM
- IC50 (Plasmepsin II): 850 nM
- EC50 (Plasmodium falciparum): 6 nM

Compound: COc1cccc(C(C)(C)NC[C@@H](O)[C@H](Cc2ccccc2)NC(=O)c2cc(C(=O)NCC(C)(C)O)cc(N3CCCCC3)c2)c1
- IC50 (Plasmepsin 4): 100 nM
- IC50 (Cathepsin D): 1660 nM

Compound: COc1cccc(C(C)(C)NC[C@@H](O)[C@H](Cc2ccccc2)NC(=O)c2cc(C(=O)NCCO)cc(N3CCCCC3)c2)c1
- IC50 (Plasmepsin 4): 210 nM
- IC50 (Cathepsin D): 1420 nM

Compound: CCCN(CCC)C(=O)c1cccc(C(=O)N[C@@H](Cc2ccccc2)[C@H](O)CNC(C)(C)c2cccc(OC)c2)c1
- IC50 (Plasmepsin I): 3100 nM
- IC50 (Plasmepsin 4): 58 nM
- IC50 (Cathepsin D): 1150 nM
- IC50 (Plasmepsin II): 1700 nM
- inhibition [1]: Active
- EC50 (Plasmodium falciparum): 0.3 nM
- inhibition [2]: Active

Compound: COc1cccc(C(C)(C)NC[C@@H](O)[C@H](Cc2ccccc2)NC(=O)c2cc(C(=O)NCC(C)(C)OC)cc(N3CCCCC3)c2)c1
- IC50 (Plasmepsin I): 7400 nM
- IC50 (Plasmepsin 4): 48 nM
- IC50 (Cathepsin D): 2100 nM
- IC50 (Plasmepsin II): 5400 nM
- EC50 (Plasmodium falciparum): 2 nM

Compound: CCCN(CCC)C(=O)c1cc(C)cc(C(=O)N[C@@H](Cc2ccccc2)[C@H](O)CNC(C)(C)c2cccc(OC)c2)c1
- IC50 (Plasmepsin 4): 23 nM
- IC50 (Cathepsin D): 210 nM

Reference: ChEMBL document CHEMBL4330085, “Peptidomimetic plasmepsin inhibitors with potent anti-malarial activity and selectivity against cathepsin D” (Eur J Med Chem, 2019)
